Laboratory results: ChEMBL document CHEMBL1124270, “Quinolone antibacterial agents. Synthesis and structure-activity relationships of 8-substituted quinoline-3-carboxylic acids and 1,8-naphthyridine-3-carboxylic acids” (1988)
In brackets after ≈: the same amount, converted by molar mass.

Columns and labels:
Assay type in all cases: functional
[1] = system: Escherichia coli; test: Minimum inhibitory concentration against Escherichia coli H560 in vitro.
[2] = system: Escherichia coli; test: Minimum concentration needed to produce linear DNA at an intensity relative to oxolinic at 10 ug/mL in Escherichia coli H560 in vitro.
Outline: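 DNA gyrase cleavage test, run as previously described: end point is the lowest drug level (µg/mL) that yields linear DNA at a band intensity matching oxolinic acid at 10 µg/mL. Values come from duplicate or triplicate experiments and are stated as accurate to ±50%.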

[3] = system: Providencia rettgeri; test: Minimum inhibitory concentration against Providencia rettgeri H1771 in vitro.
[4] = system: Klebsiella pneumoniae; test: Minimum inhibitory concentration against Klebsiella pneumoniae MGH-2 in vitro.
[5] = system: Enterococcus faecalis; test: Minimum inhibitory concentration against Streptococcus faecalis MGH-2 in vitro.
[6] = system: Mus musculus; test: In vivo potency against Escherichia coli vogel using mouse protection assay when given subcutaneously; conditions: sc, read-out: PD50
[7] = system: Enterobacter cloacae; test: Minimum inhibitory concentration against Enterobacter cloacae HA 2646 in vitro.
[8] = system: Mus musculus; test: In vivo potency against Escherichia coli vogel using mouse protection assay when given perorally; conditions: po, read-out: PD50
[9] = system: Staphylococcus aureus; test: Minimum inhibitory concentration against Staphylococcus aureus H228 in vitro.
[10] = system: Streptococcus pneumoniae; test: Minimum inhibitory concentration against Streptococcus pneumoniae SV-1 in vitro.
[11] = system: Escherichia coli; test: Minimum inhibitory concentration against Escherichia coli vogel in vitro.
[12] = system: Staphylococcus aureus; test: Minimum inhibitory concentration against Staphylococcus aureus UC-76 in vitro.
[13] = system: Streptococcus pyogenes; test: Minimum inhibitory concentration against Streptococcus pyogenes C203 in vitro.
[14] = system: Pseudomonas aeruginosa; test: Minimum inhibitory concentration against Pseudomonas aeruginosa UI-18 in vitro.

NCC1CCN(c2cc3c(cc2F)c(=O)c(C(=O)O)cn3C2CC2)C1 (stereo unspecified)
MIC [1]: 0.006 µg/mL (≈ 0.0174 µM) | DNA cleavage conc (gyrase) [2]: 0.5 µg/mL | MIC [3]: 0.2 µg/mL (≈ 0.579 µM) | MIC [4]: 0.05 µg/mL (≈ 0.145 µM) | MIC [5]: 0.025 µg/mL (≈ 0.0724 µM) | ED50 [6]: 2 mg/kg | MIC [7]: 0.05 µg/mL (≈ 0.145 µM) | ED50 [8]: > 100 mg/kg | MIC [9]: 0.025 µg/mL (≈ 0.0724 µM) | MIC [10]: 0.003 µg/mL (≈ 0.00869 µM) | MIC [11]: 0.05 µg/mL (≈ 0.145 µM) | MIC [12]: 0.006 µg/mL (≈ 0.0174 µM) | MIC [13]: 0.025 µg/mL (≈ 0.0724 µM) | MIC [14]: 0.8 µg/mL (≈ 2.32 µM)

CCNCC1CCN(c2c(F)cc3c(=O)c(C(=O)O)cn(C4CC4)c3c2[N+](=O)[O-])C1.Cl (stereo unspecified)
MIC [1]: 0.4 µg/mL | MIC [3]: 1.6 µg/mL | MIC [4]: 0.8 µg/mL | MIC [5]: 0.4 µg/mL | MIC [7]: 0.4 µg/mL | MIC [9]: 0.4 µg/mL | MIC [10]: 0.1 µg/mL | MIC [11]: 0.4 µg/mL | MIC [12]: 0.1 µg/mL | MIC [13]: 0.2 µg/mL | MIC [14]: 6.3 µg/mL

CC(C)NCC1CCN(c2cc3c(cc2F)c(=O)c(C(=O)O)cn3C2CC2)C1.Cl (stereo unspecified)
MIC [1]: 0.05 µg/mL | MIC [3]: 0.8 µg/mL | MIC [4]: 0.2 µg/mL | MIC [5]: 0.1 µg/mL | ED50 [6]: 4 mg/kg | MIC [7]: 0.1 µg/mL | ED50 [8]: 25 mg/kg | MIC [9]: 0.2 µg/mL | MIC [10]: 0.025 µg/mL | MIC [11]: 0.1 µg/mL | MIC [12]: 0.025 µg/mL | MIC [13]: 0.05 µg/mL | MIC [14]: 3.1 µg/mL

CCNCC1CCN(c2cc3c(cc2F)c(=O)c(C(=O)O)cn3C2CC2)C1.Cl (stereo unspecified)
MIC [1]: 0.05 µg/mL | DNA cleavage conc (gyrase) [2]: 1 µg/mL | MIC [3]: 0.8 µg/mL | MIC [4]: 0.2 µg/mL | MIC [5]: 0.2 µg/mL | MIC [7]: 0.4 µg/mL | ED50 [8]: 35 mg/kg | MIC [9]: 0.4 µg/mL | MIC [10]: 0.2 µg/mL | MIC [11]: 0.2 µg/mL | MIC [12]: 0.013 µg/mL | MIC [13]: 0.05 µg/mL | MIC [14]: 1.6 µg/mL

CCNCC1CCN(c2c(F)cc3c(=O)c(C(=O)O)cn(C4CC4)c3c2N)C1.Cl.Cl (stereo unspecified)
MIC [1]: 0.8 µg/mL | DNA cleavage conc (gyrase) [2]: 2.5 µg/mL | MIC [3]: 1.6 µg/mL | MIC [4]: 0.8 µg/mL | MIC [5]: 0.2 µg/mL | MIC [7]: 0.4 µg/mL | MIC [9]: 0.8 µg/mL | MIC [10]: 0.4 µg/mL | MIC [11]: 0.4 µg/mL | MIC [12]: 0.05 µg/mL | MIC [13]: 0.2 µg/mL | MIC [14]: 3.1 µg/mL

O=C(O)c1cn(C2CC2)c2c(Cl)c(N3CCNCC3)c(F)cc2c1=O
MIC [1]: 0.025 µg/mL (≈ 0.0683 µM) | DNA cleavage conc (gyrase) [2]: 0.5 µg/mL | MIC [3]: 0.1 µg/mL (≈ 0.273 µM) | MIC [4]: 0.05 µg/mL (≈ 0.137 µM) | MIC [5]: 0.4 µg/mL (≈ 1.09 µM) | ED50 [6]: 0.4 mg/kg | MIC [7]: 0.025 µg/mL (≈ 0.0683 µM) | ED50 [8]: 0.8 mg/kg | MIC [9]: 0.1 µg/mL (≈ 0.273 µM) | MIC [10]: 0.1 µg/mL (≈ 0.273 µM) | MIC [11]: 0.025 µg/mL (≈ 0.0683 µM) | MIC [12]: 0.05 µg/mL (≈ 0.137 µM) | MIC [13]: 0.2 µg/mL (≈ 0.547 µM) | MIC [14]: 0.4 µg/mL (≈ 1.09 µM)

CNCC1CCN(c2c(F)cc3c(=O)c(C(=O)O)cn4c3c2OCC4C)C1 (stereo unspecified)
MIC [1]: 0.2 µg/mL (≈ 0.533 µM) | DNA cleavage conc (gyrase) [2]: 1 µg/mL | MIC [3]: 3.1 µg/mL (≈ 8.26 µM) | MIC [4]: 0.4 µg/mL (≈ 1.07 µM) | MIC [5]: 0.1 µg/mL (≈ 0.266 µM) | MIC [7]: 0.4 µg/mL (≈ 1.07 µM) | MIC [9]: 0.4 µg/mL (≈ 1.07 µM) | MIC [10]: 0.1 µg/mL (≈ 0.266 µM) | MIC [11]: 0.2 µg/mL (≈ 0.533 µM) | MIC [12]: 0.025 µg/mL (≈ 0.0666 µM) | MIC [13]: 0.05 µg/mL (≈ 0.133 µM) | MIC [14]: 1.6 µg/mL (≈ 4.26 µM)

Cl.NC1CCN(c2c(F)cc3c(=O)c(C(=O)O)cn(C4CC4)c3c2[N+](=O)[O-])C1 (stereo unspecified)
MIC [1]: 0.4 µg/mL | MIC [3]: 0.8 µg/mL | MIC [4]: 0.4 µg/mL | MIC [5]: 1.6 µg/mL | ED50 [6]: 9 mg/kg | MIC [7]: 0.2 µg/mL | ED50 [8]: 30 mg/kg | MIC [9]: 0.8 µg/mL | MIC [10]: 1.6 µg/mL | MIC [11]: 0.2 µg/mL | MIC [12]: 0.2 µg/mL | MIC [13]: 1.6 µg/mL | MIC [14]: 1.6 µg/mL

Nc1c(N2CCNCC2)c(F)cc2c(=O)c(C(=O)O)cn(C3CC3)c12
MIC [1]: 0.2 µg/mL (≈ 0.577 µM) | DNA cleavage conc (gyrase) [2]: 2.5 µg/mL | MIC [3]: 0.4 µg/mL (≈ 1.15 µM) | MIC [4]: 0.8 µg/mL (≈ 2.31 µM) | MIC [5]: 12.5 µg/mL (≈ 36.1 µM) | ED50 [6]: 2 mg/kg | MIC [7]: 0.4 µg/mL (≈ 1.15 µM) | ED50 [8]: 58 mg/kg | MIC [9]: 6.3 µg/mL (≈ 18.2 µM) | MIC [10]: 12.5 µg/mL (≈ 36.1 µM) | MIC [11]: 0.4 µg/mL (≈ 1.15 µM) | MIC [12]: 0.8 µg/mL (≈ 2.31 µM) | MIC [13]: 6.3 µg/mL (≈ 18.2 µM) | MIC [14]: 0.8 µg/mL (≈ 2.31 µM)
